Measurements reported in ChEMBL document CHEMBL1142684, “Application of a flexible synthesis of (5R)-thiolactomycin to develop new inhibitors of type I fatty acid synthase” (J Med Chem, 2005).
Converted amounts (≈) assume the structure as drawn.

Assays:
[1] = test system: MCF7; experiment: Inhibitory concentration against MCF-7 breast cancer cells in XTT assay (non radioactive assay); assay type: functional, cell-based, Homo sapiens
In short: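 MCF-7 human breast cancer cells, cytotoxicity measured by XTT cell proliferation assay (nonradioactive). The procedure was adapted from the kit instructions. IC50 is the average of duplicate runs.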

[2] = test system: MCF7; experiment: Inhibitory concentration against fatty acid synthesis in MCF-7 breast cancer cells; assay type: functional, cell-based, Homo sapiens
[3] = molecular target: Fatty acid synthase (Homo sapiens, UniProt P49327); experiment: Inhibitory concentration against purified human fatty acid synthase activity in ZR-75-1 breast cancer cells
In short: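 FAS purified from ZR-75-1 human breast cancer cells (2 µg per well). Overall reaction read at 37 °C as malonyl-CoA-dependent NADPH oxidation at 340 nm, every 10 s for 5 min. Average of duplicate runs; neg means IC50 > 50 µg/mL.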

[4] = test system: Mus musculus; experiment: Maximum amount of weight loss in Balb/C mice after 7 days of 60 mg/kg intraperitoneal administration; assay type: functional
In short: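 Balb/C mice were given a single ip dose of 60 mg/kg in 100 µL DMSO (stock 10 mg/mL in DMSO), or vehicle alone. Mice were weighed daily until treated animals returned to pretreatment weight. The value is the maximum weight loss measured over 7 days.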

[5] = Homo sapiens, MCF7, read-out: IC50

Fatty acid synthase, sequence (P49327 whole entry): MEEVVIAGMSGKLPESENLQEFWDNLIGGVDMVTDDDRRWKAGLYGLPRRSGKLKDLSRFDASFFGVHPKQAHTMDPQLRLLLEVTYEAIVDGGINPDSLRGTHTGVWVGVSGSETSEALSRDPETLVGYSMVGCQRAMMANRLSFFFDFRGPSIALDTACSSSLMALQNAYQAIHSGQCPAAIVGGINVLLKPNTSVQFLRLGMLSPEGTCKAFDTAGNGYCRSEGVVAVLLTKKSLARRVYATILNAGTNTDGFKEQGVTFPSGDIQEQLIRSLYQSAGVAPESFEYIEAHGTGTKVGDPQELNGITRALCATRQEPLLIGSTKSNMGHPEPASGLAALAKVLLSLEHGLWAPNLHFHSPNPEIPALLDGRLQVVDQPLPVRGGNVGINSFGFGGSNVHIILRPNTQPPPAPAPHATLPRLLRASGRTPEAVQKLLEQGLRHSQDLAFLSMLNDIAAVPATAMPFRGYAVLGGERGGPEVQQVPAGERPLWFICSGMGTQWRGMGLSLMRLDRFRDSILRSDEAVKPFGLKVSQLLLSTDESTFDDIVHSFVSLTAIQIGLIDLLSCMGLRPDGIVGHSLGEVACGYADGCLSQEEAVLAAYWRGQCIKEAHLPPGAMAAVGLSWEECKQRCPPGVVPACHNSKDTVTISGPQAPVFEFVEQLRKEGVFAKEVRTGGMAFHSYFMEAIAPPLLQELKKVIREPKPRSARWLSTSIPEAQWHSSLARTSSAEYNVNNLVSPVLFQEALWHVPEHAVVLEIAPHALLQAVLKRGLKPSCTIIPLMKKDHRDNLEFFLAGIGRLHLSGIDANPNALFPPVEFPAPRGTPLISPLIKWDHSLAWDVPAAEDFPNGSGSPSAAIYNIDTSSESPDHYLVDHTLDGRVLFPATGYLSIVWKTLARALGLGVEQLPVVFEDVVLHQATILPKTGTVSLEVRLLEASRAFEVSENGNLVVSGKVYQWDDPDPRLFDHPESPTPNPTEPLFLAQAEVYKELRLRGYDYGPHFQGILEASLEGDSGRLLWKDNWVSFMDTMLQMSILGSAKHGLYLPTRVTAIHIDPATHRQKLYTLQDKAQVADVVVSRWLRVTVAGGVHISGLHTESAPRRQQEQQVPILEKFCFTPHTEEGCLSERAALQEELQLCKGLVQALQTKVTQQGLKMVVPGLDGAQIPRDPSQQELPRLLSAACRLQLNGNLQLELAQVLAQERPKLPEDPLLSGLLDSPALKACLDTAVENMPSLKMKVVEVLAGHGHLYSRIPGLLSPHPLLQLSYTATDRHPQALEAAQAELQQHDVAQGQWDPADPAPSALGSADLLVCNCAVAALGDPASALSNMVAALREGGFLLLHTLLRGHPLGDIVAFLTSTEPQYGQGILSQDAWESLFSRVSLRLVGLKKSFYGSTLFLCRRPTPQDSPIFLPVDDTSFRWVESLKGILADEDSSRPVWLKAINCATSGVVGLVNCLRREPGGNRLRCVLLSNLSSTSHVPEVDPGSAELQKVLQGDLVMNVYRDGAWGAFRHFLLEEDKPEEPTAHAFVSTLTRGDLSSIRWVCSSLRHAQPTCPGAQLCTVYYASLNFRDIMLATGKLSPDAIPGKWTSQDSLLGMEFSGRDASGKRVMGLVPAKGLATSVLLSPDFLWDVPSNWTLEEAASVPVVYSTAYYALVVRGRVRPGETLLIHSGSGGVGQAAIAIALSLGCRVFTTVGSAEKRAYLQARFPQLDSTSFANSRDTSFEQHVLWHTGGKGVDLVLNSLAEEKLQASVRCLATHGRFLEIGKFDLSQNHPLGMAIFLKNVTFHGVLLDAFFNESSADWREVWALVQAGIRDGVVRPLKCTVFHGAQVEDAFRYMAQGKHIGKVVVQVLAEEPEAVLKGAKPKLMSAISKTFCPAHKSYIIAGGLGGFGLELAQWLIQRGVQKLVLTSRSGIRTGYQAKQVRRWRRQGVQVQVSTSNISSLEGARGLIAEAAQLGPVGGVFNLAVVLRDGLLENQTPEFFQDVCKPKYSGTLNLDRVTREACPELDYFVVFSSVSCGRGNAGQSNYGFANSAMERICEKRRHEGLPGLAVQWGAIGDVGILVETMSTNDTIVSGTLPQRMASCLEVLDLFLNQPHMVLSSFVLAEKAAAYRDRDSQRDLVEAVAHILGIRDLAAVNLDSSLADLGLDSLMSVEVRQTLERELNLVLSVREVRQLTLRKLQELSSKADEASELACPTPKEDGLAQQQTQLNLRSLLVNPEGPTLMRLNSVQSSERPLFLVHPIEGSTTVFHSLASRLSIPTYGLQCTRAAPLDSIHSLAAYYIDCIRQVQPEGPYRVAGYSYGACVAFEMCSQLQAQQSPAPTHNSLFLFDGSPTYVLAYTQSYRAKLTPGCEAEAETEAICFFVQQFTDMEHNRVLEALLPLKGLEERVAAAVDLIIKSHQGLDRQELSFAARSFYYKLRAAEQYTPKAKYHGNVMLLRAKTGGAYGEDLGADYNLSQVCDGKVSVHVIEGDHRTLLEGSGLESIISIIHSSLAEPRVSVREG

Row | SMILES | IC50 [1, 5] [µg/mL] | IC50 [2, 5] [µg/mL] | IC50 [3] [µM] | Weight loss [4] [%] | IC50 ([1]; mcf7) [µg/mL] | IC50 ([2]; mcf7) [µg/mL] | Weight loss ([4]; 60 mg/kg) [%]
1 | CCCCCCCC[C@@]1(C)SC(=O)C(C)=C1OC | 17.3 (≈ 64 µM) | > 50 | > 185 | – | – | – | –
2 | C[C@]1(Cc2ccccc2)SC(O)=CC1=O | > 80 | > 50 | > 227 | 1.6 | – | – | –
3 | CCCCCCCC[C@@]1(C)SC(=O)C=C1OCCCCCl | 35.3 (≈ 106 µM) | > 50 | > 150 | – | – | – | –
4 | CCCCCCCC[C@@]1(C)SC(O)=C(C(C)O)C1=O (stereo in doubt; 30) | – | – | 11.5 | – | 21 (≈ 73.3 µM) | 21.7 (≈ 75.8 µM) | 0.2
5 | C=CCC1(C)C(=O)S[C@](C)(CCCCCCCC)C1=O (some centres undefined) | 40.5 (≈ 137 µM) | > 50 | > 169 | – | – | – | –
6 | C=C/C(C)=C/[C@@]1(C)SC(=O)C=C1O | > 80 | – | 42.8 | 7.8 | – | – | –
7 | CCCCCCCC[C@@]1(C)SC(=O)C=C1OC | 16.4 (≈ 64 µM) | > 50 | > 195 | – | – | – | –
8 | CCCCCC[C@@]1(C)SC(=O)C=C1OC | 9.4 (≈ 41.2 µM) | 14 (≈ 61.3 µM) | > 219 | – | – | – | –
9 | CCCCCCCC[C@@]1(C)SC(=O)C=C1OC(=O)OC | 21.6 (≈ 71.9 µM) | 10.7 (≈ 35.6 µM) | 6.99 | 6.1 | – | – | –
10 | C=C/C(C)=C/[C@@]1(C)SC(=O)C(C)=C1O (stereo in doubt; form 1) [THIOLACTOMYCIN] | > 80 | 38.4 (≈ 183 µM) | 100 | – | – | – | –
11 | CCCCCC[C@@]1(C)SC(=O)C=C1OCC(=O)NCCCBr | 21 (≈ 53.5 µM) | 6.7 (≈ 17.1 µM) | > 127 | – | – | – | –
12 | C=CCC1(CC=C)C(=O)S[C@](C)(CCCCCCCC)C1=O | 40.5 (≈ 126 µM) | > 50 | > 155 | – | – | – | –
13 | CCCCCC[C@@]1(C)SC(=O)C=C1OCC(=O)OCC | 39.6 (≈ 132 µM) | 14.2 (≈ 47.3 µM) | > 166 | – | – | – | –
14 | CCCCCCCC[C@@]1(C)SC(=O)C=C1OC(=O)CC | 26.8 (≈ 89.8 µM) | 22.6 (≈ 75.7 µM) | > 168 | – | – | – | –
15 | C=CCOC1=CC(=O)S[C@]1(C)CCCCCC | 9 (≈ 35.4 µM) | > 50 | > 197 | – | – | – | –
16 | C/C=C/C(C)=C/[C@@]1(C)SC(O)=CC1=O | > 80 | 17.3 (≈ 82.3 µM) | > 238 | 4.1 | – | – | –
17 | C=CCNC(=O)COC1=CC(=O)S[C@]1(C)CCCCCCCC | 12.1 (≈ 35.6 µM) | > 50 | > 147 | 2.4 | – | – | –
18 | CCCCCCCC[C@@]1(C)SC(=O)C=C1OC(=O)OCC | 15.1 (≈ 48 µM) | 14.5 (≈ 46.1 µM) | 14.6 | 7.1 | – | – | –
19 | CCCCCCCC[C@@]1(C)SC(=O)C=C1OCC(=O)OCC | 35.3 (≈ 107 µM) | 10.8 (≈ 32.9 µM) | > 152 | 2.7 | – | – | –
20 | CCCCCCCC[C@@]1(C)SC(O)=C(C(=O)C(F)(F)F)C1=O | 18.4 (≈ 54.4 µM) | 14.7 (≈ 43.4 µM) | 121 | – | – | – | –

Row | SMILES | IC50 [1, 5] [µg/mL] | IC50 [2, 5] [µg/mL] | IC50 [3] [µM] | Weight loss [4] [%] | IC50 ([1]; mcf7) [µg/mL] | IC50 ([2]; mcf7) [µg/mL] | Weight loss ([4]; 60 mg/kg) [%]
21 | CCCCCC[C@@]1(C)SC(O)=CC1=O | > 80 | 16.5 (≈ 77 µM) | > 233 | – | – | – | –
22 | CCCCCCCC[C@@]1(C)SC(O)=C(C)C1=O | 48 (≈ 187 µM) | 16.5 (≈ 64.3 µM) | 192 | 0 | – | – | –
23 | C#CCOC1=CC(=O)S[C@]1(C)CCCCCC | 8.9 (≈ 35.3 µM) | 21.9 (≈ 86.8 µM) | > 198 | – | – | – | –
24 | CCCCCCCC[C@@]1(C)SC(O)=C(C(C)O)C1=O (stereo in doubt; 29) | 23.9 (≈ 83.4 µM) | 17.6 (≈ 61.4 µM) | 19.9 | – | – | – | 3.5
25 | COC1=CC(=O)S[C@]1(C)Cc1ccccc1 | – | > 50 | > 213 | – | – | – | –
26 | CCCC/C=C/C=C/[C@@]1(C)SC(O)=CC1=O | 60 (≈ 252 µM) | 22.6 (≈ 94.8 µM) | 36.5 | 11 | – | – | –
27 | C=CCOC1=CC(=O)S[C@]1(C)CCCCCCCC | 14.5 (≈ 51.3 µM) | > 50 | > 177 | – | – | – | –
28 | CCCCCCCC[C@@]1(C)SC(O)=C(C(C)=O)C1=O | 12.5 (≈ 43.9 µM) | 12 (≈ 42.2 µM) | > 176 | 8.2 | – | – | –
29 | C=CCOC(=O)OC1=CC(=O)S[C@]1(C)CCCCCCCC | 37.3 (≈ 114 µM) | 14.2 (≈ 43.5 µM) | 20.8 | 3.4 | – | – | –
30 | C=C/C(C)=C/[C@@]1(C)SC(=O)C(C)=C1O (stereo in doubt; form 2) [THIOLACTOMYCIN] | – | – | 143 | 2.6 | – | 41.8 (≈ 199 µM) | –
31 | CCCCCCCC[C@@]1(C)SC(O)=CC1=O | 17.6 (≈ 72.6 µM) | 12.6 (≈ 52 µM) | 16.5 | 2 | – | – | –
32 | CCCCCCCC[C@@]1(C)SC(O)=C(C(=O)OC)C1=O | 47.2 (≈ 157 µM) | 18.7 (≈ 62.2 µM) | > 166 | – | – | – | –
33 | CCCCCCCC[C@@]1(C)SC(=O)C=C1OCC(=O)O | – | 13.8 (≈ 45.9 µM) | > 166 | – | – | – | –
34 | CCCCCC[C@@]1(C)SC(=O)C=C1OCCCCCl | 20.8 (≈ 68.2 µM) | 8.6 (≈ 28.2 µM) | > 164 | – | – | – | –
35 | C=CCOC1=C(C)C(=O)S[C@]1(C)CCCCCCCC | 34.7 (≈ 117 µM) | > 50 | > 169 | – | – | – | –
36 | CC/C=C/C=C/[C@@]1(C)SC(O)=CC1=O | > 80 | 16.9 (≈ 80.4 µM) | > 238 | 3.2 | – | – | –
37 | C=CCC1=C(O)S[C@](C)(CCCCCCCC)C1=O | 44.4 (≈ 157 µM) | 34.8 (≈ 123 µM) | 9.91 | – | – | – | –
38 | CCCCCC[C@@]1(C)SC(=O)C=C1OCC(=O)NCC(=O)O | – | 6.6 (≈ 20 µM) | > 152 | 3.5 | – | – | –
39 | CCCCCC[C@@]1(C)SC(=O)C=C1OCC(=O)NCC(=O)OC | 40.5 (≈ 118 µM) | 9.8 (≈ 28.5 µM) | > 146 | – | – | – | –
